≈ marks a conversion by molar mass, not a printed value. Calls of active or inactive are those of the source. The calls are words filed in the database; no cut-off is given here.

This is an account of results in ChEMBL document CHEMBL2062366, “Synthesis and biological evaluation of purpurealidin E-derived marine sponge metabolites: aplysamine-2, aplyzanzine A, and suberedamines A and B” (2012).

Holding throughout (assay type): functional
For test [1], the system named is Enterococcus faecalis. Nature of the test: Antibacterial activity against Enterococcus faecalis NCTC 775 after 24 hrs. The note with it: NCTC 775, 24 h. The procedure, abridged:
(§1)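 Agar dilution in Isosensitest agar at final compound levels of 128–1 μg/mL, from 10 mg/mL DMSO stocks. Solvent-only control plates covered the same DMSO range. Strains were pre-grown overnight on Columbia agar at 37 °C and multipoint-inoculated at 10 000 cfu/spot. Plates were read after 24 h at 37 °C. MIC was taken as the lowest concentration giving no visible growth, with tests repeated on a separate occasion.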

For test [2], the system named is Staphylococcus epidermidis. Nature of the test: Antibacterial activity against Staphylococcus epidermidis NCTC 11047 after 24 hrs. As to conditions: NCTC 11047, 24 h. The essentials:
as §1

For test [3], the system named is Staphylococcus aureus. The test is described as follows: Antibacterial activity against Staphylococcus aureus NCTC 6571 after 24 hrs. The note with it: NCTC 6571, 24 h. The essentials: (§2)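 Agar dilution on Isosensitest agar with final 128−1 μg/mL compound from DMSO solution; DMSO-only control plates. Strains pre-grown overnight on Columbia agar at 37 °C, suspended in sterile water, diluted to give 10 000 cfu per spot. Incubated 37 °C, 24 h. MIC = lowest concentration completely inhibiting visible growth; repeated on a separate occasion.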

In test [4] the test system is Staphylococcus aureus. Nature of the test: Antibacterial activity against methicillin-resistant Staphylococcus aureus NCTC 11939 after 24 hrs. The note with it: NCTC 11939, 24 h. The procedure, abridged: as §2
The test system of test [5] is Mycobacterium tuberculosis. The test is described as follows: Antimycobacterial activity against Mycobacterium tuberculosis H37Rv after 2 weeks by spot culture growth inhibition assay. The procedure, abridged:
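H37Rv grown as standing culture in 7H9 + 10% ADC + 0.05% Tween-80 to McFarland 1, checked for contamination on blood agar. Culture diluted to 10³ cfu/mL; 10 μL spotted onto 7H10 agar + 10% OADC with compound, 37 °C, 2 weeks. Controls: DMSO (negative), isoniazid (positive). MIC = lowest concentration with no growth.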

Test [6] concerns Bacillus subtilis. The test is described as follows: Antibacterial activity against Bacillus subtilis NCTC 9372 after 24 hrs. The note with it: NCTC 9372, 24 h. The procedure, abridged: as §1
The subject of test [7] is Enterococcus faecium. The test is described as follows: Antibacterial activity against Enterococcus faecium NCTC 7171 after 24 hrs. As to conditions: NCTC 7171, 24 h. The essentials: as §1
Test [8] concerns Listeria monocytogenes. Nature of the test: Antibacterial activity against Listeria monocytogenes NCTC 11994 after 24 hrs. As to conditions: NCTC 11994, 24 h. The essentials: as §1
In test [9] the test system is Streptococcus pyogenes. Nature of the test: Antibacterial activity against Streptococcus pyogenes NCTC 8306 after 24 hrs. The note with it: NCTC 8306, 24 h. The procedure, abridged: as §1
The test system of test [10] is K562. Nature of the test: Growth inhibition of human K562 cells after 48 hrs by sulforhodamine B assay. The note with it: K562, 48 h, pooled result: one value given for 6 cell lines, strains, targets or settings. The procedure, abridged: (§3)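 Run at the NCI Developmental Therapeutics Program under the standard DTP NCI60 protocol. Total cell protein was measured by sulforhodamine B staining at time 0 and after 48 h exposure. GI50, the concentration giving a 50% reduction of growth, was estimated from dose–response curves.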
(In general: In SRB staining, fixed cells bind dye roughly in proportion to their protein.)

The test system of test [11] is Escherichia coli. The test is described as follows: Antibacterial activity against Escherichia coli NCTC 10418 after 24 hrs. As to conditions: NCTC 10418, 24 h. The procedure, abridged: as §1
Test [12] deals with Candida albicans. The test is described as follows: Antifungal activity against Candida albicans ATCC 90028 after 24 hrs. As to conditions: ATCC 90028, 24 h. The essentials: as §1
Test [13] has as its system Nakaseomyces glabratus. Nature of the test: Antifungal activity against Candida glabrata NCPF 9725 after 24 hrs. The note with it: NCPF 9725, 24 h. The procedure, abridged: as §1
The nature of test [14]: Growth inhibition of human NCI60 cells after 48 hrs by sulforhodamine B assay. As to conditions: NCI60, 48 h. The essentials: as §3

In the case of `COc1ccc(C/C(=N\O)C(=O)NCCc2cc(Br)c(OCCCN(C)C)c(Br)c2)cc1Br`, the MIC (commonly the lowest concentration found to suppress growth) in test [1] stood at 64 µg/mL (≈ 98.4 µM); in test [2] it was 64 µg/mL (≈ 98.4 µM); in test [3], 32 µg/mL (≈ 49.2 µM); in test [4] it was 64 µg/mL (≈ 98.4 µM); in [5] (336 h) it was 25 µg/mL (≈ 38.4 µM); in test [6] it was 32 µg/mL (≈ 49.2 µM). Besides, the MIC was 64 µg/mL (≈ 98.4 µM) in [7], 64 µg/mL (≈ 98.4 µM) in test [8] and 32 µg/mL (≈ 49.2 µM) in [9].
On to `CN[C@@H](Cc1cc(Br)c(OC)c(Br)c1)C(=O)NCCc1cc(Br)c(OCCCN(C)C)c(Br)c1`, for which the GI50 was 2.17 µM in test [10] (read-out: GI50) and 4.79 µM in [10] (read-out: pGI50 (converted)).
For the compound `CN(C)CCCOc1c(Br)cc(CCN)cc1Br`, in test [5], the MIC entry was “inactive”.
Take `CNC(Cc1cc(Br)c(OC)c(Br)c1)C(=O)NCCCOc1c(Br)cc(CCN(C)C)cc1Br.Cl` (centres undefined) [ANOMOIAN A]: the MIC in test [2] was determined as 64 µg/mL; in test [3], 64 µg/mL; in test [4], 64 µg/mL; in test [5] (336 h), 25 µg/mL; in [6], 32 µg/mL; in test [7], 64 µg/mL. The MIC in test [8], in [9] and in test [11] was 64 µg/mL throughout.
Take `COc1c(Br)cc(C[C@@H](C(=O)NCCc2cc(Br)c(OCCCN(C)C)c(Br)c2)N(C)C)cc1Br` [APLYZANZINE A]: the MIC in [1] was found to be 32 µg/mL (≈ 43.1 µM); in test [12], 64 µg/mL (≈ 86.1 µM); in test [2], 16 µg/mL (≈ 21.5 µM); in test [13] it was 64 µg/mL (≈ 86.1 µM); in test [3] it was 32 µg/mL (≈ 43.1 µM); in test [4] it was 32 µg/mL (≈ 43.1 µM). The MIC in [5] (336 h) came to 25 µg/mL (≈ 33.6 µM); in test [6], 16 µg/mL (≈ 21.5 µM); in test [7], 32 µg/mL (≈ 43.1 µM); in test [8], 32 µg/mL (≈ 43.1 µM); in test [9], 16 µg/mL (≈ 21.5 µM); in test [11] it was 32 µg/mL (≈ 43.1 µM).
`COc1ccc(C[C@H](N)C(=O)NCCc2cc(Br)c(OCCCN(C)C)c(Br)c2)cc1Br` [SUBEREDAMINE A]: the MIC in [2] is 64 µg/mL (≈ 101 µM); in test [5] (336 h), 50 µg/mL (≈ 78.6 µM); in test [6] it was 64 µg/mL (≈ 101 µM).
Take `CN[C@@H](Cc1ccc(OC)c(Br)c1)C(=O)NCCc1cc(Br)c(OCCCN(C)C)c(Br)c1` [SUBEREDAMINE B]: the GI50 in test [14] (read-out: GI50) was 5.47 µM; in [14] (read-out: pGI50 (converted)), 4.79 µM. Inhibition of growth in test [5] (336 h) (MIC) required 40 µg/mL (≈ 61.5 µM).
